pIC50: −log10 of the molar value. Non-standard residues stand in square brackets, D forms with d. Residues, ends and D or L forms follow the SMILES beside them. *: point of attachment. Dolaproine = CO[C@@H]([C@@H]1CCCN1)[C@@H](C)C(=O)O; Dil = CC[C@H](C)[C@H](NC)[C@@H](CC(=O)O)OC; X1 = C[C@@H](N*)[C@@H](O)c1ccccc1; NMeV = CN[C@H](C(=O)O)C(C)C
Key:
Dose escalation study = experiment: Dose escalation study; parameters: species or system Balb/c nu/nu mice; conditions: female, athymic Balb/c nu/nu, mouse, in vivo
Outline: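 Escalating doses (250 or 500 nmol/Kg) were given as five injections on five consecutive days to […] female athymic Balb/c nu/nu mice aged 8–10 weeks. An acetazolamide-targeted prodrug was compared with an untargeted analogue, with three mice per group.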

[1] = Linker stability assay in mouse serum; type: in vitro ADME
SKRC-52 xenografts [2] = experiment: Therapy experiments in mice bearing subcutaneous SKRC-52 tumors; type: in vivo, Balb/c nu/nu mice; conditions: 250 nmol/Kg, ten daily administrations
[3] = Linker stability assay in PBS; type: physicochemical; conditions: pH 7.4
[4] = test system: CAIX-expressing SKRC-52 cells; experiment: In vitro cytotoxicity assay; type: cell-based, human; conditions: read-out: IC50 (cytotoxicity), 72 h, 37 °C, MTS
SKRC-52 xenografts [5] = conditions: cited from earlier work

Structure (SMILES): CC[C@H](C)[C@@H]([C@@H](CC(=O)N1CCC[C@H]1[C@H](OC)[C@@H](C)C(=O)N[C@H](C)[C@@H](O)c1ccccc1)OC)N(C)C(=O)[C@@H](NC(=O)[C@H](C(C)C)N(C)C(=O)OCc1ccc(NC(=O)[C@H](CCCNC(N)=O)NC(=O)[C@@H](NC(=O)CCCCCN2C(=O)CC(SC[C@H](NC(=O)[C@H](CC(=O)O)NC(=O)[C@H](CCCNC(=N)N)NC(=O)[C@H](CC(=O)O)NC(=O)CCCCn3cc(CCCC(=O)Nc4nnc(S(N)(=O)=O)s4)nn3)C(=O)O)C2=O)C(C)C)cc1)C(C)C (some centres unmarked) [Compound 4a]
- MTD at 5 days (Dose escalation study): 0.5 µmol/kg
- main release product (mass spectrometric analysis) ([1]; degradation profile in mouse serum): free MMAE
- conjugate intact after 6 hours in mouse serum ([1]; mouse serum, 37 °C, 6 hours, LC-MS): > 70%
- half-life ([1]; mouse, mouse serum): ~7 h
- acute toxicity and body weight (SKRC-52 xenografts [2]): no acute toxicity and no significant weight loss
- durable complete response (SKRC-52 xenografts [2]): One out of five
- half-life at 100 μg/ml [3]: > 48 h

Structure (SMILES): CC[C@H](C)[C@@H]([C@@H](CC(=O)N1CCC[C@H]1[C@H](OC)[C@@H](C)C(=O)N[C@H](C)[C@@H](O)c1ccccc1)OC)N(C)C(=O)[C@@H](NC(=O)[C@@H](NC)C(C)C)C(C)C [MMAE, monomethyl auristatin E] (H-[NMeV]V[Dil][Dolaproine]-X1)
- pIC50 [4]: 8.82

Structure (SMILES): COc1cccc2c1C(=O)c1c(O)c3c(c(O)c1C2=O)C[C@@](O)(C(=O)CO)C[C@@H]3O[C@H]1C[C@H]2[C@H](O[C@@H]3[C@@H](OC)OCCN32)[C@H](C)O1 [PNU-159682]
- pIC50 [4]: 9.80

Structure (SMILES): CNC(=O)c1cc(Oc2ccc(NC(=O)Nc3ccc(Cl)c(C(F)(F)F)c3)cc2)ccn1 [sorafenib]
- activity against SKRC-52 tumors (SKRC-52 xenografts [5]): did not display any detectable activity

Structure (SMILES): CCN(CC)CCNC(=O)c1c(C)[nH]c(/C=C2\C(=O)Nc3ccc(F)cc32)c1C [sunitinib]
- activity against SKRC-52 tumors (SKRC-52 xenografts [5]): did not display any detectable activity

Reference: PMC5214883 (Molecular cancer therapeutics, 2016)
